From ChEMBL document CHEMBL1140384, “Synthesis and structure-activity relationships of suramin-derived P2Y11 receptor antagonists with nanomolar potency” (J Med Chem, 2005)
pIC50: −log10 of the molar value.

Columns and labels:
[1] = target: T1, P2Y purinoceptor 11 (Homo sapiens) (UniProt Q96G91); assay: Relative potency was measured against P2Y purinoceptor 11; assay type: functional
T1 sequence (whole entry): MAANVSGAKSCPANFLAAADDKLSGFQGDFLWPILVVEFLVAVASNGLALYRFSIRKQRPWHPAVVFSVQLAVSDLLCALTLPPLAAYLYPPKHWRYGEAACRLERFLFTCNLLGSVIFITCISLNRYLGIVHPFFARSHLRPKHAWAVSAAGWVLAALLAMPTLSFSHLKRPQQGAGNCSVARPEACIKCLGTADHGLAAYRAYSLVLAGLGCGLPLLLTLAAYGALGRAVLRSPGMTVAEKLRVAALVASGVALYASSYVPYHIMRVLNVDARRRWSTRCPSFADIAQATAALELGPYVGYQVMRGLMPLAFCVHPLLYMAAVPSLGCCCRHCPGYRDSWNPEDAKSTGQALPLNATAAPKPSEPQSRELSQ

P2X purinoceptor 1 = target: T2, P2X purinoceptor 1 (Homo sapiens, UniProt P51575); assay: Inhibitory concentration against human P2X purinoceptor 1 expressed in Xenopus laevis oocytes; assay type: functional, cell-based, Oocyte
T2 sequence (P51575 whole entry): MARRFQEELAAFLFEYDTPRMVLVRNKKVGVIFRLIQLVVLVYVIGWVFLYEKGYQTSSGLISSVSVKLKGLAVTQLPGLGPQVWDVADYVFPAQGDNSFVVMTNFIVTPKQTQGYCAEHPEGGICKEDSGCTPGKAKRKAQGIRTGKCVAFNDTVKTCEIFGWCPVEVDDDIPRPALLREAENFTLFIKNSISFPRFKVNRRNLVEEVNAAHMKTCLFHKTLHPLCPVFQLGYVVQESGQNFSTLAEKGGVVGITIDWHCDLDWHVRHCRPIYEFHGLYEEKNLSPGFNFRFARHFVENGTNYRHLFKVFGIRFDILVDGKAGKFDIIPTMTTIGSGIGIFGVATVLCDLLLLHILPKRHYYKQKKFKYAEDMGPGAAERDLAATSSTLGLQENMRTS
Procedure, shortened: (§1)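 Two-electrode voltage clamp on Xenopus laevis oocytes expressing recombinant rat or human P2X subtypes, recording receptor-mediated currents. IC50 values came from nonlinear least-squares Hill fits to pooled concentration-inhibition data; mean ± SEM from at least three experiments.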

P2Y purinoceptor 1 [2] = target: T3, P2Y purinoceptor 1 (Homo sapiens, UniProt P47900); assay: Inhibitory concentration against P2Y purinoceptor 1 expressed in 1321N1 astrocytoma Cells; (n=3)
P2Y purinoceptor 11 = target: T4, P2Y purinoceptor 11 (Homo sapiens, UniProt Q96G91); assay: Inhibitory concentration against P2Y11 receptor expressed in 1321N1 astrocytoma Cells; (n=7)
T4 sequence (Q96G91 whole entry): T1 sequence (whole entry)
Procedure, shortened: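 Human P2Y11 stably expressed in 1321N1 astrocytoma cells (G418 selection), loaded with Oregon Green 488 BAPTA-1/AM (3 µM, 60 min, 25 °C) in Krebs-HEPES. Compound preincubated 30 min at 37 °C before injection of 1 µM ATPγS. Ca2+ fluorescence read at ex 485/em 520 nm for 30 s. IC50 from concentration-inhibition curves; independent experiments each run in triplicate.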

P2X purinoceptor 7 = target: T5, P2X purinoceptor 7 (Rattus norvegicus, UniProt Q64663); assay: Inhibitory concentration against rat P2X purinoceptor 7 expressed in Xenopus laevis oocytes; assay type: functional, cell-based, Oocyte; procedure, shortened: as §1
T5 sequence (Q64663 whole entry): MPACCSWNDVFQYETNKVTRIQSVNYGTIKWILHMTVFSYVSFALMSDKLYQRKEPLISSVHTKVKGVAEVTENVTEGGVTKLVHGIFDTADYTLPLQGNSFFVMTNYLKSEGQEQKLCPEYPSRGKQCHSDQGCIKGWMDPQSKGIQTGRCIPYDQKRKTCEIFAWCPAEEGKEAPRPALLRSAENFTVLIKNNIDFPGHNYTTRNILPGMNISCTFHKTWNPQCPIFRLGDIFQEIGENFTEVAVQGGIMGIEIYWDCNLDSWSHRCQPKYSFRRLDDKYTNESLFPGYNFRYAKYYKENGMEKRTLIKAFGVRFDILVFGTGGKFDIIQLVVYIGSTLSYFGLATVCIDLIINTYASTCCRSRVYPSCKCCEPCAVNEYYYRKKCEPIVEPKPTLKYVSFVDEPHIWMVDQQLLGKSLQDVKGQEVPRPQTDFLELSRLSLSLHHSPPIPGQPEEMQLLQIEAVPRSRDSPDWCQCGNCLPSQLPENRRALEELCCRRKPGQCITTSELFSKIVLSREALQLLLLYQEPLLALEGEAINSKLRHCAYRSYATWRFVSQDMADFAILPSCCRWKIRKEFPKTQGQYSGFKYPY

P2X purinoceptor 4 = target: T6, P2X purinoceptor 4 (Rattus norvegicus, UniProt P51577); assay: Inhibitory concentration against rat P2X purinoceptor 4 expressed in Xenopus laevis oocytes; assay type: functional, cell-based, Oocyte; procedure, shortened: as §1
T6 sequence (P51577 whole entry): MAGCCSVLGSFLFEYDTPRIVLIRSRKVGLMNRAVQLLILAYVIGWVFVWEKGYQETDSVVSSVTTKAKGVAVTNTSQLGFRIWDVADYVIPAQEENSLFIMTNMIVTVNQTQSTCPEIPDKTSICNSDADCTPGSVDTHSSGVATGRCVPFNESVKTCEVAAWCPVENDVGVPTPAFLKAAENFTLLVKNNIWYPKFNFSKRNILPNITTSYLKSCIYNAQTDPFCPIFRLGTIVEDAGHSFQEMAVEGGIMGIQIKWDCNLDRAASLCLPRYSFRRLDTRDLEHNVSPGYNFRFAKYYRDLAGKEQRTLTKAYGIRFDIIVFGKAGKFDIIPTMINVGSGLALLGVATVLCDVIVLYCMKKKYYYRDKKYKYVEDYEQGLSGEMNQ

P2Y purinoceptor 1 [3] = target: T3, P2Y purinoceptor 1; assay: Percent inhibition of agonist-induced calcium mobilization at P2Y purinoceptor 1 recombinantly expressed in human HEK293 cells at 100 uM dose; assay type: functional, cell-based; details: in the assay text read “native in” for “recombinantly expressed in”
Procedure, shortened: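 Single 100 µM antagonist dose, preincubated 30 min at 37 °C, in a Ca2+ fluorescence assay (Oregon Green 488 BAPTA-1/AM). Agonists: 31.6 nM 2-MeSADP for native P2Y1 and 3.16 µM UTP for native P2Y2, both in HEK293 cells; 1 µM ATPγS for recombinant P2Y11 in 1321N1 cells. Response expressed as % of agonist control; mean ± SEM, n ≥ 3.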

T3 sequence (P47900 whole entry): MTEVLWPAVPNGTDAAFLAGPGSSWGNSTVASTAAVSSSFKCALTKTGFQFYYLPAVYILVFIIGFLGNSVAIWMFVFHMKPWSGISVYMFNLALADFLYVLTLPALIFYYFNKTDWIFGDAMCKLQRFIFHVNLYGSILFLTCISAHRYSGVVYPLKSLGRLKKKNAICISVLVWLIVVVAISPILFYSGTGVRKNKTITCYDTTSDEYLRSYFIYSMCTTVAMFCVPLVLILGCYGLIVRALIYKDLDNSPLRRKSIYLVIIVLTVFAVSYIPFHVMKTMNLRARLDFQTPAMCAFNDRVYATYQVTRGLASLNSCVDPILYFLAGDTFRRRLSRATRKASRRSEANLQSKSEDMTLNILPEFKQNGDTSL

Rel potency [1]: 100
pIC50 (P2X purinoceptor 1): 7.20
pIC50 (P2Y purinoceptor 1 [2]): 2.74
pIC50 (P2Y purinoceptor 11): 6.34
pIC50 (P2X purinoceptor 7): < 5.50
pIC50 (P2X purinoceptor 4): < 6.00
inhibition (P2Y purinoceptor 1 [3]): 63.3%
SMILES: O=C(Nc1cccc(C(=O)Nc2cc(C(=O)Nc3ccc(S(=O)(=O)O)c4cc(S(=O)(=O)O)cc(S(=O)(=O)O)c34)ccc2F)c1)Nc1cccc(C(=O)Nc2cc(C(=O)Nc3ccc(S(=O)(=O)O)c4cc(S(=O)(=O)O)cc(S(=O)(=O)O)c34)ccc2F)c1
